Results: ChEMBL document CHEMBL4513216, “Probing the Open Global Health Chemical Diversity Library for Multistage-Active Starting Points for Next-Generation Antimalarials” (ACS Infect Dis, 2020)

Assay: Toxicity liver stage against HepG2, at 10uM
Format: cell-based
Parameters: test concentration 10 uM, cell line HepG2-A16-CD81EGFP
Settings: human, HepG2-A16-CD81EGFP cells; read-out: INHIBITION
In short: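 Uninfected HepG2-A16-CD81EGFP cells, 3 × 10^3 per well, 1536-well, plated on prespotted compound at 10 μM final, parasite-free screening media added to match infected plates; puromycin 10 μM positive, DMSO 0.5% negative; run in parallel with 48 h PbLuc assay at 37 °C, 5% CO2; viability by CellTiter-Glo luminescence, normalized to controls.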

Row | SMILES | cytotoxicity at 10 µM [%]
1 | O=C1CCCN1C(CNS(=O)(=O)C1CC1)Cc1cccc(F)c1 (centres undefined) | 1.49
2 | CCN(CC)S(=O)(=O)c1cnccc1N1CCN(C(C)C)CC1 | -5.57
3 | COc1cccc(OCC2CCCN(C(=O)Cc3cccc(O)c3)C2)c1 (centres undefined) | -18.9
4 | CC(C)Oc1ccc(C(=O)N2CCCC2c2cnn(C)c2)cn1 (centres undefined) | -6.37
5 | O=c1c2ccccc2nc2n1C(CSc1cccc(C(F)(F)F)c1)CN2 (centres undefined) | 12.9
6 | CCN1Cc2c(C(=O)NC(C)C(C)C)ncn2-c2ccccc2S1(=O)=O (centres undefined) | -66.3
7 | Cc1cnn(CC(C)NCc2nc(-c3ccco3)no2)c1 (centres undefined) | -16
8 | CCNC(=O)[C@@H]1CCCN1C(=O)c1cccc(CCC(C)(C)O)c1 | 9.91
9 | Cn1cccc(NC(=O)N2CCC(Cc3ccccc3)C2)c1=O (centres undefined) | 11.9
10 | Cc1[nH]ncc1CCCNC(=O)N1CCCC(c2nncn2C)C1 (centres undefined) | -7.58
11 | O=C(CCNc1ncccn1)N1CCCC(n2ccnc2)C1 (centres undefined) | 0.289
12 | CCOc1ccnc(N2CCN(C(=O)c3cn[nH]c3CC)CC2)n1 | -6.69
13 | CN(C)c1nccc(N(C)Cc2ncnn2C)n1 | 6.09
14 | COc1cc(-c2cc(C3CCOC3)c(C#N)c(N)n2)ccc1O (centres undefined) | -0.412
15 | Cc1nc(C)n(CC2CN(Cc3cccc4c3OCCO4)CCO2)n1 (centres undefined) | -1.99
16 | N#CC1(C(=O)N2CCN(Cc3ccon3)CC2)CCC1 | -5.97
17 | COCCNC(=O)c1nc(-c2ccc3cc[nH]c3c2)no1 | -0.208
18 | CC(C)N1CC[C@H]2[C@H](C[C@@H](Cn3cncn3)N2c2nccs2)C1 | 4.68
19 | Cn1cnc(NC(=O)C2CC(=O)N(c3cccc(F)c3)C2)n1 (centres undefined) | 4.28
20 | O=C(c1ccccn1)N1CCCC(c2nccn2CC2CCC2)C1 (centres undefined) | -22.4
21 | CCC(C)N1Cc2c(C(=O)N3CCCC3)nn(C)c2C1 (centres undefined) | -5.03
22 | CNS(=O)(=O)CCNC(=O)c1coc(COc2ccc(F)cc2)n1 | 0.975

Row | SMILES | cytotoxicity at 10 µM [%]
23 | COCCCN1CC2(CCCN(c3ncc4nc[nH]c4n3)C2)CCC1=O (centres undefined) | -5.64
24 | Cn1cccc1C(=O)N1CCC2(CC1)COC(COc1ccccn1)C2 (centres undefined) | 1.48
25 | CCn1cc(CN2CCCn3nc(CCC(=O)NCCO)cc3C2)cn1 | -18.2
26 | CCCNS(=O)(=O)c1ccc(C(=O)NC(CC)c2cnn(C)c2)cc1 (centres undefined) | 6.1
27 | CCC1CCCCN1Cc1ncc(-c2ccc(OC)cc2)o1 (centres undefined) | 8.57
28 | Cc1noc(-c2cnc(NC3CC3)nc2-c2ccco2)c1C | 6.38
29 | Cc1cc(C)n(CC(C)CNC(=O)CCc2ccco2)n1 (centres undefined) | -1.05
30 | O=C(CCn1cnc2cc(F)c(F)cc21)N1CCN(C2CC2)CC1 | -1.54
31 | O=C(CCCc1ccccn1)NCC(O)c1ccccc1Cl (centres undefined) | -9.08
32 | Cn1nnc2c1C(COCC1CC1)CN(C(=O)CC1=CCCCC1)C2 (centres undefined) | -99.3
33 | CSCc1cccc(S(=O)(=O)NCCCN2CCOCC2)c1 | -8.63
34 | CCNc1cc2c(nn1)CCN(C(=O)C1Cc3ccccc3S1)C2 (centres undefined) | -1.4
35 | CCn1ncc(CNC(=O)c2cn(CCC3CCCCN3)nn2)c1C (centres undefined) | 2.72
36 | CC(=O)NC[C@]1(O)CCN(C(=O)c2ccc3c(c2)OCO3)C[C@H]1O | -9.91
37 | COc1ccc2c(=O)n(CC3CCNC3)ccc2c1OC (centres undefined) | 5.76
38 | COc1ccc(C(=O)N2C[C@@H](O)[C@H](NCc3ncccc3C)C2)cc1 | 0.225
39 | O=C(NCc1cc[nH]n1)N1CCC(Oc2ccccc2Cl)CC1 | 8.16
40 | CC(Cc1ccccc1F)C(=O)Nc1ccc(OCCC(N)=O)cc1 (centres undefined) | -5.56
41 | CN(C(=O)c1ccccc1N(C)S(C)(=O)=O)c1ccc(C(C)(C)C)cc1 | 5.17
42 | COCCN1CCN(Cc2ccc(Cl)cc2)[C@H]2CS(=O)(=O)C[C@H]21 | -4.01
43 | Cc1cc(CN2CC[C@H]3C[C@H](C)O[C@@H]3C2)no1 | -1.42
44 | O=C(NCCNc1ncccn1)C1CCCC1 | -22.9

Row | SMILES | cytotoxicity at 10 µM [%]
45 | CCc1nc(C2CCCN(C(=O)c3cccc(C(N)=O)c3)C2)no1 (centres undefined) | -22.2
46 | CN(C)CCOc1ccccc1N1CCN(C(=O)C(C)(C)C#N)CC1 | 11.4
47 | CC(NC(=O)N1CCC(c2ccccc2)CC1)c1nncn1C (centres undefined) | -10.3
48 | CCN(Cc1ccncc1)C(=O)c1cn(CCCc2ccccc2)nn1 | 3
49 | O=C(C1CCCOC1)N1CCc2ccc(F)cc21 (centres undefined) | 2.35
50 | NC(=O)c1cc(CC2CCCN(Cc3cnccn3)CC2)ncn1 (centres undefined) | -3.97
51 | Cc1nc(C)n(C2CCCN(C(=O)c3ccc(NC4CC4)nc3)C2)n1 (centres undefined) | -3.36
52 | COC(=O)c1cccn1C1CCN(Cc2cnc3ccccn23)CC1 | -8.86
53 | Cc1cnc(C(=O)N2CCCC(n3cccn3)C2)cn1 (centres undefined) | -0.29
54 | CN(Cc1ccc(F)cc1F)Cc1cc2c(cc1Br)OCCO2 | -111
55 | O=S1(=O)C[C@@H]2[C@H](C1)N(Cc1ncc[nH]1)CCN2Cc1cccnc1 | 0.875
56 | CCC(=O)NCc1ccccc1Cn1ccnc1 | -1.21
57 | CCN(Cc1ccoc1)C(=O)c1cc(C)c(C)c(S(N)(=O)=O)c1 | -1.69
58 | O=C(CC1CCCC1)N1CCC(c2nnc(-c3ccccn3)o2)CC1 | -3.32
59 | Cc1ccc(CCCC(=O)N2CCCC(CS(N)(=O)=O)C2)s1 (centres undefined) | 17.9
60 | COc1ccc(-c2csc(N)c2C#N)cc1 | 4.07
61 | Cc1nc2cc(=O)[nH]n2c(C)c1CC(=O)Nc1cnn(C)c1 | 4.58
62 | CC(C)c1noc(CCCC(=O)N2CCC(Cc3cccnc3)CC2)n1 | -5.43
63 | COc1cc(C(=O)NCCCc2ccccc2)on1 | -2.1
64 | CC(C)c1nnc2sc(CC3CN(C(C)C)CCO3)nn12 (centres undefined) | -13.8
65 | CCCc1cc(C(=O)NCCN2CCCS2(=O)=O)[nH]n1 | -7.13
66 | CCN1CC[C@]2(CN(C(=O)C3CCOCC3)C[C@H]2c2ccccc2)C1=O | 8.58

Row | SMILES | cytotoxicity at 10 µM [%]
67 | O=C(Cc1ccc2c(c1)CCO2)N1CCCCC1Cn1cccn1 (centres undefined) | -12.8
68 | c1ccc(Cc2nc(CN3CCCC3Cn3cncn3)cs2)cc1 (centres undefined) | -2.54
69 | Cc1ccc(CN2CCCC3(CCN(Cc4ccoc4)CC3)C2)cc1 | -91
70 | CSc1ccc(C(=O)C2CCCN(C(=O)CCn3cncn3)C2)cc1 (centres undefined) | -12.2
71 | CC(C)Cc1ccc(C(=O)Cn2cnnc2[S+](C)[O-])cc1 (centres undefined) | -7.08
72 | CCn1ncnc1CN1CCc2[nH]cnc2C1c1ccccn1 (centres undefined) | -9.38
73 | Cc1nccc(NCc2cncc3c2CCN(CC2CC2)C3)n1 | -92.4
74 | CNC(=O)c1cn[nH]c1C1CCCN1C(=O)c1ccccn1 (centres undefined) | 8.52
75 | CC(C)Cn1c(=O)n(CCn2cc(Cl)cn2)c2cc(C(=O)O)cnc21 | 3.72
76 | CC(C)c1ccn(C2(C(=O)O)CCN(c3ccncc3F)CC2)n1 | -0.679
77 | Cc1cc(C)n2cc(CN3CCC(N4CCN(C)C4=O)CC3)nc2n1 | 3.66
78 | CC1CCN(CC2(O)CCCN(Cc3cccc(F)c3F)C2=O)CC1 (centres undefined) | 0.801
79 | CN(CC(=O)NCCCOc1ccc(F)cc1)c1ccc(C#N)cn1 | -0.844
80 | CN(C)CC1(O)CCCN(C(=O)c2cnc(-c3ccccn3)nc2)C1 (centres undefined) | -5.53
81 | CC(C)n1ncc2c1NC(=O)CC21C(=O)Nc2c(Cl)cc(Cl)cc21 (centres undefined) | 3.38
82 | COCCNCC1(O)CCCN(Cc2ccc(F)c(F)c2)C1=O (centres undefined) | 3.93
83 | CC(C)Oc1ccc(CSc2nnc(CN3CCCC3=O)o2)cc1 | -1.71
84 | N#Cc1cccc(NC(=O)N[C@H](CO)c2ccccc2)c1 | -12.2
85 | CC(=O)N1CCN([C@@H]2CCC[C@@H](N(C)C(=O)C3CC3)[C@H]2O)CC1 | -5.97
86 | Clc1ccccc1-c1nc(CNCCn2cccn2)cs1 | -3.45
87 | Cc1nn(C)cc1-c1ccnc(N2CCCN(CC(C)C)CC2)n1 | 4.26
88 | CN1C(=O)C(C)(C)COc2cc(NS(=O)(=O)c3ccccc3F)ccc21 | -5.08

Row | SMILES | cytotoxicity at 10 µM [%]
89 | CC(OCc1ccccc1)C(=O)NCc1ccc(N(C)C)cc1 (centres undefined) | -12
90 | Cc1cc2n(n1)CC(CNCc1ccc(-n3cccn3)nc1)CN2 (centres undefined) | -10.5
91 | O=C(c1ccc(F)cc1)N1CC[C@H]2[C@H]1CCN2CC1CC1 | -1.92
92 | Cc1ccc2c(n1)N(CCN(C)C)CCN(C(=O)c1ccsc1)C2 | -57.3
93 | c1cncc(CNCCc2cccs2)c1 | -5.68
94 | CN1[C@@H](C(=O)NCC2CC2)C[C@@H]2CN(Cc3ccoc3)C[C@@H]21 | 3.88
95 | Cc1ccc(CN2CCC3(CCCC(=O)N3)CC2)s1 | -3.45
96 | COc1ccc(CN2C[C@@H]3OCCN(c4ncccn4)[C@@H]3C2)cc1 | 4.71
97 | C[C@@H]1CN2C[C@H](O)CC2CN1Cc1ccc2nccnc2c1 (some centres undefined) | 5.62
98 | COc1ncnc(N)c1CNCC(C)SC (centres undefined) | -0.554
99 | COc1cccc(COCC(=O)N2CCCC2Cn2cccn2)c1 (centres undefined) | -0.153
100 | Cc1ccccc1CSc1nc(N)cc(N2CCOC(C(N)=O)C2)n1 (centres undefined) | 5.27
101 | Cn1cc(CN2C[C@H]3CCC[C@@]3(COCC3CC3)C2)cn1 | -97.8
102 | c1ccc(CCCn2cc(-c3nc(CN4CCOCC4)no3)nn2)cc1 | 2.14
103 | COCCN1C[C@H]2CCN(C(C)=O)CC[C@H]2S1(=O)=O | 15.4
104 | Cc1nc(CC(=O)N2CCCC[C@H](N(C)C)C2)cs1 | 8.27
105 | CCc1nc(C)c(C(=O)NCCNC(=O)c2cccs2)s1 | -1.45
106 | CCn1cc(CN2CCC(CNC(C)=O)CC2)cc1C#N | -6.21
107 | COCCNC(=O)Nc1cccc2c1CCN(S(C)(=O)=O)C2 | 7.37
108 | O=C(CC1CC1)N[C@@H]1CN(Cc2ccco2)C[C@@H]2CCCO[C@@H]21 | -1.63
109 | Cn1cc(CN2C[C@@H]3COC[C@]3(COCC3CC3)C2)cn1 | -112
